From ChEMBL document CHEMBL1132973, “Design, synthesis, and antimicrobial activity of 6-O-substituted ketolides active against resistant respiratory tract pathogens” (2000)
In brackets after ≈: the same amount, converted by molar mass.

Key:
Type in all cases: functional
Staphylococcus aureus [1] = test: In vitro antibacterial activity against Staphylococcus aureus strain A 5177.
Method in brief: (§1)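 MICs in µg/mL determined by agar dilution per NCCLS recommendations. Panel includes erythromycin-susceptible strains (S. aureus ATCC 6538P, S. pyogenes EES 61, S. pneumoniae ATCC 6303); ermA MLS_B-resistant S. aureus (A 5177 inducible, A 5278 constitutive); ermB strains (S. pyogenes 930, S. pneumoniae 5737); efflux strains (S. pyogenes PIU 2548 mefA, S. pneumoniae 5649 mefE); and β-lactamase-positive ampicillin-resistant H. influenzae DILL.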

Staphylococcus aureus [2] = test: In vitro antibacterial activity against Staphylococcus aureus strain A 5278.; method in brief: as §1
Staphylococcus aureus [3] = test: In vitro antibacterial activity against Staphylococcus aureus strain ATCC 6538P; method in brief: as §1
Streptococcus pneumoniae [4] = test: In vitro antibacterial activity against Streptococcus pneumoniae strain 5649.; method in brief: as §1
Streptococcus pneumoniae [5] = test: In vitro antibacterial activity against Streptococcus pneumoniae strain 5737.; method in brief: as §1
Streptococcus pneumoniae [6] = test: In vitro antibacterial activity against Streptococcus pneumoniae strain ATCC 6303.; method in brief: as §1
Streptococcus pyogenes [7] = test: In vitro antibacterial activity against Streptococcus pyogenes strain 930.; method in brief: as §1
Streptococcus pyogenes [8] = test: In vitro antibacterial activity against Streptococcus pyogenes strain PIU 2548.; method in brief: as §1
Haemophilus influenzae = test: In vitro antibacterial activity against Haemophilus influenzae strain DILL.; method in brief: as §1
Staphylococcus aureus [9] = test: In vitro antibacterial activity against Staphylococcus aureus strain ATCC 6538P.; method in brief: as §1
Streptococcus pyogenes [10] = test: In vitro antibacterial activity against Streptococcus pyogenes strain EES 61.; method in brief: as §1
Staphylococcus aureus [11] = test: (§2) In vivo antibacterial activity against Staphylococcus aureus strain 10649
Streptococcus pneumoniae [12] = test: (§3) In vivo antibacterial activity against Streptococcus pneumoniae strain 5649
Method in brief: (§4)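 Rat lung infection. Rats inoculated intratracheally with 0.5 mL bacterial suspension in 5% gastric hog mucin containing log 10⁶-10⁸ cfu. Dosed daily on days 1-3, starting 18 h post-inoculation. Lung bacterial burden measured by serial-dilution plating of lung homogenates on day 4. ED50, the dose giving a 2 log reduction versus vehicle-treated infected controls, was calculated from group means by linear regression.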

Streptococcus pneumoniae [13] = test: (§5) In vivo antibacterial activity against Streptococcus pneumoniae strain 6396; method in brief: as §4
Staphylococcus aureus [14] = test: as §2; remark: listed apart in the source
Method in brief: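 Mice were inoculated intravenously with a 100-fold LD50 of the organism, then dosed by oral gavage at 1 and 5 h post-inoculation across a dose range. Survival was monitored for 7 days. ED50 is the dose giving 50% survival of treated mice over the trial.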

Streptococcus pneumoniae [15] = test: as §3; remark: listed apart in the source
Streptococcus pneumoniae [16] = test: (§6) In vivo antibacterial activity against Streptococcus pneumoniae strain 6303
Streptococcus pneumoniae [17] = test: as §5; remark: listed apart in the source
Streptococcus pyogenes [18] = test: In vivo antibacterial activity against Streptococcus pyogenes strain C203
Streptococcus pneumoniae [19] = test: as §6; method in brief: as §4; remark: listed apart in the source

Row | SMILES | MIC (Staphylococcus aureus [1]) [µg/mL] | MIC (Staphylococcus aureus [2]) [µg/mL] | MIC (Streptococcus pneumoniae [4]) [µg/mL] | MIC (Streptococcus pneumoniae [5]) [µg/mL] | MIC (Streptococcus pneumoniae [6]) [µg/mL] | MIC (Streptococcus pyogenes [7]) [µg/mL] | MIC (Streptococcus pyogenes [8]) [µg/mL] | MIC (Haemophilus influenzae) [µg/mL] | MIC (Staphylococcus aureus [9]) [µg/mL] | MIC (Streptococcus pyogenes [10]) [µg/mL] | also measured
1 | C=CCO[C@@]1(C)C[C@@H](C)C(=O)[C@H](C)[C@@H](O)[C@](C)(O)[C@@H](CC)OC(=O)[C@H](C)C(=O)[C@H](C)[C@H]1O[C@@H]1O[C@H](C)C[C@H](N(C)C)[C@H]1O | 50 (≈ 81.5 µM) | > 100 | 8 (≈ 13 µM) | > 128 | 4 (≈ 6.52 µM) | > 128 | 32 (≈ 52.1 µM) | > 128 | – | – | MIC (Staphylococcus aureus [3]): 12.5 µg/mL (≈ 20.4 µM)
2 | C=CCO[C@@]1(C)C[C@@H](C)C(=O)[C@H](C)[C@H]2NC(=O)O[C@]2(C)[C@@H](CC)OC(=O)[C@H](C)C(=O)[C@H](C)[C@H]1O[C@@H]1O[C@H](C)C[C@H](N(C)C)[C@H]1O | 1.56 (≈ 2.44 µM) | > 100 | 0.25 (≈ 0.391 µM) | > 64 | 0.5 (≈ 0.783 µM) | > 64 | 2 (≈ 3.13 µM) | 64 (≈ 100 µM) | 0.78 (≈ 1.22 µM) | 0.25 (≈ 0.391 µM) | –
3 | CC[C@H]1OC(=O)[C@H](C)C(=O)[C@H](C)[C@@H](O[C@@H]2O[C@H](C)C[C@H](N(C)C)[C@H]2O)[C@@](C)(OC/C=C/c2cnc3ccccc3c2)C[C@@H](C)C(=O)[C@H](C)[C@@H](O)[C@]1(C)O | 0.2 (≈ 0.27 µM) | > 100 | 0.25 (≈ 0.337 µM) | 16 (≈ 21.6 µM) | 0.03 (≈ 0.0405 µM) | 100 (≈ 135 µM) | 0.1 (≈ 0.135 µM) | 16 (≈ 21.6 µM) | 0.2 (≈ 0.27 µM) | 0.2 (≈ 0.27 µM) | –
4 | CC[C@H]1OC(=O)[C@H](C)C(=O)[C@H](C)[C@@H](O[C@@H]2O[C@H](C)C[C@H](N(C)C)[C@H]2O)[C@](C)(OC/C=C/c2ccccc2)C[C@@H](C)C(=O)[C@H](C)[C@@H](O)[C@]1(C)O | 1.56 (≈ 2.26 µM) | > 100 | 2 (≈ 2.9 µM) | 64 (≈ 92.8 µM) | 0.25 (≈ 0.362 µM) | 64 (≈ 92.8 µM) | 2 (≈ 2.9 µM) | 128 (≈ 186 µM) | 1.56 (≈ 2.26 µM) | 0.25 (≈ 0.362 µM) | –
5 | CC[C@H]1OC(=O)[C@H](C)C(=O)[C@H](C)[C@@H](O[C@@H]2O[C@H](C)C[C@H](N(C)C)[C@H]2O)[C@](C)(OC/C=C/c2ccccc2)C[C@@H](C)C(=O)[C@H](C)[C@H]2NC(=O)O[C@@]21C | 0.1 (≈ 0.14 µM) | > 100 | 0.25 (≈ 0.35 µM) | 64 (≈ 89.5 µM) | 0.03 (≈ 0.042 µM) | 64 (≈ 89.5 µM) | 0.25 (≈ 0.35 µM) | 4 (≈ 5.6 µM) | 0.1 (≈ 0.14 µM) | 0.03 (≈ 0.042 µM) | –
6 | CC[C@H]1OC(=O)[C@H](C)[C@@H](O[C@H]2C[C@@](C)(OC)[C@@H](O)[C@H](C)O2)[C@H](C)[C@@H](O[C@@H]2O[C@H](C)C[C@H](N(C)C)[C@H]2O)[C@](C)(O)C[C@@H](C)CN(C)[C@H](C)[C@@H](O)[C@]1(C)O [AZITHROMYCIN] | – | – | – | – | – | – | – | – | – | – | MIC (Staphylococcus aureus [11]): 0.78 µg/mL (≈ 1.04 µM); ED50 (Streptococcus pneumoniae [12]): 78.7 mg/kg; ED50 (Streptococcus pneumoniae [13]): > 100 mg/kg; ED50 (Staphylococcus aureus [14]): 24.8 mg/kg; MIC (Streptococcus pneumoniae [15]): 16 µg/mL (≈ 21.4 µM); MIC (Streptococcus pneumoniae [16]): 0.12 µg/mL (≈ 0.16 µM); MIC (Streptococcus pneumoniae [17]): > 128 µg/mL; ED50 (Streptococcus pyogenes [18]): 6.1 mg/kg; MIC (Streptococcus pyogenes [18]): 0.06 µg/mL (≈ 0.0801 µM); MIC (Streptococcus pyogenes [18]; Streptococcus pyogenes, read-out: MIC): 0.06 µg/mL (≈ 0.0801 µM)
7 | CC[C@H]1OC(=O)[C@H](C)C(=O)[C@H](C)[C@@H](O[C@@H]2O[C@H](C)C[C@H](N(C)C)[C@H]2O)[C@](C)(OCC=Cc2cnc3ccccc3c2)C[C@@H](C)C(=O)[C@H](C)[C@H]2NC(=O)O[C@@]21C [CETHROMYCIN] | 0.05 (≈ 0.0653 µM) | > 100 | 0.25 (≈ 0.326 µM) | 0.25 (≈ 0.326 µM) | 0.004 (≈ 0.00522 µM) | 1 (≈ 1.31 µM) | 0.125 (≈ 0.163 µM) | 2 (≈ 2.61 µM) | 0.05 (≈ 0.0653 µM) | 0.004 (≈ 0.00522 µM) | –
8 | CC[C@H]1OC(=O)[C@H](C)[C@@H](O[C@H]2C[C@@](C)(OC)[C@@H](O)[C@H](C)O2)[C@H](C)[C@@H](O[C@@H]2O[C@H](C)C[C@H](N(C)C)[C@H]2O)[C@](C)(O)C[C@@H](C)C(=O)[C@H](C)[C@@H](O)[C@]1(C)O [ERYTHROMYCIN] | 6.2 (≈ 8.45 µM) | > 100 | 16 (≈ 21.8 µM) | > 128 | 0.06 (≈ 0.0818 µM) | > 128 | 32 (≈ 43.6 µM) | 8 (≈ 10.9 µM) | – | 0.06 (≈ 0.0818 µM) | –
9 | CC[C@H]1OC(=O)[C@H](C)C(=O)[C@H](C)[C@@H](O[C@@H]2O[C@H](C)C[C@H](N(C)C)[C@H]2O)[C@](C)(OC)C[C@@H](C)C(=O)[C@H](C)[C@H]2N(CCCCn3cnc(-c4cccnc4)c3)C(=O)O[C@]12C [TELITHROMYCIN] | – | > 100 | – | 8 (≈ 9.85 µM) | 0.004 (≈ 0.00493 µM) | 8 (≈ 9.85 µM) | 2 (≈ 2.46 µM) | – | – | 0.004 (≈ 0.00493 µM) | MIC (Staphylococcus aureus [11]): 0.1 µg/mL (≈ 0.123 µM); ED50 (Streptococcus pneumoniae [12]): 25.8 mg/kg; ED50 (Streptococcus pneumoniae [19]): 34.1 mg/kg; ED50 (Streptococcus pneumoniae [13]): 26.7 mg/kg; ED50 (Staphylococcus aureus [14]): 12.5 mg/kg; MIC (Streptococcus pneumoniae [15]): 0.5 µg/mL (≈ 0.616 µM); MIC (Streptococcus pneumoniae [16]): 0.004 µg/mL (≈ 0.00493 µM); MIC (Streptococcus pneumoniae [17]): 0.125 µg/mL (≈ 0.154 µM)
